Laboratory results reported in ChEMBL document CHEMBL1125713, “Synthesis and antiarrhythmic activity of cis-2,6-dimethyl-alpha,alpha-diaryl-1-piperidinebutanols” (1991).

What was measured:
[1] = system: Canis familiaris; experiment: Antiarrhythmic effect in coronary artery ligated dog model at a dose of 5 mg/kg, administered intravenously and value noted at 1 hr; type: functional, Canis lupus familiaris, Heart; details: route intravenous
Method in brief: (§1)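 Coronary-ligated dogs with ventricular arrhythmias. Dosing was 5 mg/kg in 10–20 mL isotonic saline, given as an iv infusion over 5 min. Limb lead II ECG was monitored continuously for up to 6 h. Percent normal sinus beats was scored at control, end of dose, 20 min and 1 h. Values are mean ± SEM for three or more animals, mean ± SD for two.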

[2] = system: Canis familiaris; experiment: Antiarrhythmic effect in coronary artery ligated dogs model at a dose of 5 mg/kg, value noted at end dose.; type: functional, Canis lupus familiaris, Heart; method in brief: as §1
[3] = species on record: Canis familiaris; experiment: Compound was evaluated for the activity rating; type: functional, Canis lupus familiaris
Method in brief: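 In ligated dogs given 5 mg/kg iv over 5 min, group % normal beats was plotted at end of dose, 20 min and 1 h. The area under this curve minus the control area was divided by the same area for an ideal response (100% normal beats for the whole hour), then multiplied by 100.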

[4] = system: Canis familiaris; experiment: Antiarrhythmic effect in coronary artery ligated dogs model at a dose of 5 mg/kg, administered intravenously and value noted at 20 min; type: functional, Canis lupus familiaris, Heart; details: route intravenous; method in brief: as §1
[5] = system: Canis familiaris; experiment: Compound was evaluated for the heart rate effect in normal dogs at a dose of 5 mg/kg, administered intravenously and value noted at 20 min.; type: functional, Canis lupus familiaris; details: route intravenous
Method in brief: (§2)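 Conscious normal dogs, trained and sling-restrained, received the same iv dosing: 5 mg/kg infused over 5 min. Heart rate came from continuous limb lead II ECG at control, end of dose, 20 min and 1 h. Values are mean ± SD for two dogs.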

[6] = species on record: Canis familiaris; experiment: Compound was evaluated for the degree of tachycardia.; type: functional, Canis lupus familiaris
Method in brief: (§3)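 Conscious normal dogs received 5 mg/kg iv over 5 min, with heart rate from limb lead II ECG. Tachycardia was graded as severe (≥200 beats/min), moderate (160–199), slight (<160 after a rise of ≥20) or none (change <20 beats/min).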

[7] = species on record: Canis familiaris; experiment: Compound was evaluated for the duration of sustained effect; type: functional, Canis lupus familiaris
Method in brief: (§4)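 Normal dogs received 5 mg/kg iv over 5 min, with heart rate tracked by continuous ECG. Dogs above 140 beats/min were followed until the rate fell to 140. The sustained effect was rated long (>2 h), moderate (0.5–2 h) or short (<0.5 h).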

[8] = system: Canis familiaris; experiment: Compound was evaluated for the heart rate effect in normal dogs at a dose of 5 mg/kg, administered intravenously and value noted at end dose.; type: functional, Canis lupus familiaris; details: route intravenous; method in brief: as §2
[9] = system: Canis familiaris; experiment: Compound was evaluated for the heart rate effect in normal dogs at a dose of 5 mg/kg, administered intravenously and value noted at 1h.; type: functional, Canis lupus familiaris; details: route intravenous; method in brief: as §2
[10] = species on record: Canis familiaris; experiment: Compound was evaluated for the degree of tachycardia; 160-199; type: functional, Canis lupus familiaris; method in brief: as §3
[11] = species on record: Canis familiaris; experiment: Compound was evaluated for the duration of sustained effect; 0.5-2; type: functional, Canis lupus familiaris; method in brief: as §4
[12] = species on record: Canis familiaris; experiment: Compound was evaluated for the degree of tachycardia 160-199; type: functional, Canis lupus familiaris; method in brief: as §3
[13] = species on record: Canis familiaris; experiment: Compound was evaluated for the degree of tachycardia; type: functional, Canis lupus familiaris; method in brief: as §3

| SMILES | Normal beats [1] [%] | Normal beats [2] [%] | Activity rating [3] | Normal beats [4] [%] | Heart rate [5] [beats min-1] | Heart rate [6] [beats min-1] | Duration [7] [h] | Heart rate [8] [beats min-1] | Heart rate [9] [beats min-1] | Heart rate [10] [beats min-1] | Duration [11] [h] | Heart rate [12] [beats min-1] | Beats/min [13] | Beats/min [5] | Beats/min [8] | Beats/min [9] |
| --- | --- | --- | --- | --- | --- | --- | --- | --- | --- | --- | --- | --- | --- | --- | --- | --- |
| Cl.OC(CCCN1CCCCC1)(c1ccccc1)c1ccccn1 (stereo unspecified) | 8 | 97 | 17 | 21 | – | – | – | – | – | – | – | – | – | – | – | – |
| CC1CCCC(C)N1CCCC(O)(c1ccccc1)c1cccnc1.Cl (stereo unspecified) | 6 | 43 | 13 | 16 | – | – | – | – | – | – | – | – | – | – | – | – |
| Cc1ccccc1C(O)(CCCN1C(C)CCCC1C)c1ccccc1.Cl (stereo unspecified) | 61 | 92 | 60 | 61 | 149 | <160 | >2 | 155 | 151 | – | – | – | – | – | – | – |
| CC1CCCC(C)N1CCCC(O)c1ccccc1.Cl (stereo unspecified) | 10 | 99 | 35 | 45 | – | – | – | – | – | – | – | – | – | – | – | – |
| CC1CCCC(C)N1CCCC(O)(c1ccccn1)c1ccccn1.Cl (stereo unspecified) | 32 | 90 | 53 | 68 | – | – | – | – | – | – | – | – | – | – | – | – |
| CC1CCCC(C)N1CCCC(O)(c1ccccc1)C1CCCCC1.Cl (stereo unspecified) | 68 | 98 | 66 | 65 | 152 | – | – | 176 | 121 | 160 | 0.5 | – | – | – | – | – |
| CCC1CCCCN1CCCC(O)(c1ccccc1)c1ccccc1.Cl (stereo unspecified) | 37 | 87 | 46 | 48 | – | – | – | – | – | – | – | – | – | – | – | – |
| CC1CCCC(C)N1CCCC(c1ccccc1)c1ccccn1.Cl (stereo unspecified) | 67 | 62 | 47 | 37 | – | – | – | – | – | – | – | – | – | – | – | – |
| CC1CCCC(C)N1CCCC(C#N)(c1ccccc1)c1ccccc1.Cl (stereo unspecified) | 65 | 90 | 82 | 88 | 147 | – | >2 | 168 | 137 | – | – | 160 | – | – | – | – |
| CC1CCCC(C)N1CCC(C(N)=O)(c1ccccc1)c1ccccc1.Cl (stereo unspecified) | 83 | 64 | 39 | 51 | – | – | – | – | – | – | – | – | – | – | – | – |
| CC1CCCC(C)N1CCC(O)(c1ccccc1)c1ccccc1.Cl (stereo unspecified) | 74 | 97 | 86 | 96 | 117 | – | – | 137 | 130 | – | – | – | – | – | – | – |
| CC(=O)NCC(CCCN1C(C)CCCC1C)(c1ccccc1)c1ccccc1.Cl (stereo unspecified) | 53 | 95 | 62 | 71 | – | – | – | – | – | – | – | – | – | – | – | – |
| CC1CCCC(C)N1CCCC(c1ccccc1)c1ccccc1.Cl (stereo unspecified) | 92 | 95 | 94 | 97 | – | – | >2 | – | – | – | – | – | >=200 | 218 | 255 | 179 |
| CC1CCCC(C)N1CCCC(O)(c1ccccc1)c1ccccc1.Cl (stereo unspecified) | 76 | 96 | 81 | 86 | 155 | – | – | 187 | 165 | 160 | – | – | – | – | – | – |
| CC1CCCC(C)N1CCCC(C(N)=O)(c1ccccc1)c1ccccc1.Cl (stereo unspecified) | 94 | 98 | 91 | 90 | 223 | >200 | >2 | 235 | 215 | – | – | – | – | – | – | – |
| CC1CCC(C)N1CCCC(O)(c1ccccc1)c1ccccc1.Cl (stereo unspecified) | 35 | 69 | 29 | 39 | 218 | >200 | >2 | 243 | 193 | – | – | – | – | – | – | – |
| CC1CCCC(C)N1CCC(C#N)(c1ccccc1)c1ccccc1.Cl (stereo unspecified) | 65 | 91 | 70 | 72 | – | – | – | – | – | – | – | – | – | – | – | – |
| CC1CCCC(C)N1CCCC(O)(c1ccccc1)c1ccncc1 (stereo unspecified) | 7 | 51 | 13 | 11 | – | – | – | – | – | – | – | – | – | – | – | – |
| CC1CCC(C)N1CCCCC(O)(c1ccccc1)c1ccccn1 (stereo unspecified) | 43 | 88 | 42 | 52 | – | – | – | – | – | – | – | – | – | – | – | – |
| CC1CCCC(C)N1CCCC(C#N)(c1ccccc1)c1ccccn1 (stereo unspecified) | 97 | 100 | 36 | 50 | 154 | <160 | <0.5 | 154 | 131 | – | – | – | – | – | – | – |
| CC(=O)NCC(CCN1C(C)CCCC1C)(c1ccccc1)c1ccccc1 (stereo unspecified) | 49 | 82 | 53 | 62 | 119 | <160 | <0.5 | 141 | 103 | – | – | – | – | – | – | – |
| CC1CCCC(C)N1CCC(CN)(c1ccccc1)c1ccccc1 (stereo unspecified) | 39 | 100 | 50 | 61 | – | – | – | – | – | – | – | – | – | – | – | – |
| CC1CCCC(C)N1CCCCC(O)(c1ccccc1)c1ccccc1 (stereo unspecified) | 51 | 99 | 72 | 84 | 139 | – | – | 137 | 140 | – | 0.5 | – | – | – | – | – |
| CC1CCCC(C)N1CCCC(C(N)=O)(c1ccccc1)c1ccccn1 (stereo unspecified) | 62 | 96 | 80 | 87 | 145 | – | – | 197 | 129 | 160 | 0.5 | – | – | – | – | – |
| CC1CCCC(C)N1CC(O)(c1ccccc1)c1ccccc1 (stereo unspecified) | 16 | 56 | 15 | 16 | 92 | – | – | 115 | 96 | – | – | – | – | – | – | – |
| Cl.OC(CCCN1CCCCC1)(c1ccccc1)c1ccccc1 [DIPHENIDOL HYDROCHLORIDE] | 34 | 90 | 39 | 54 | 155 | – | >2 | 200 | 142 | 160 | – | – | – | – | – | – |
| CC(C)N(CCC(C(N)=O)(c1ccccc1)c1ccccn1)C(C)C (stereo unspecified) [DISOPYRAMIDE] | 16 | 89 | 49 | 60 | – | – | – | – | – | – | – | – | – | – | – | – |
| CC1CCCC(C)N1CCCC(O)(c1ccccc1)c1ccccn1.Cl (stereo unspecified) [PIRMENOL HYDROCHLORIDE] | 59 | 94 | 71 | 80 | 172 | – | >2 | 194 | 157 | 160 | – | – | – | – | – | – |
